Here are results for one molecule from ChEMBL document CHEMBL4725347, “Discovery of a Monoiodo Aza-BODIPY Near-Infrared Photosensitizer: in vitro and in vivo Evaluation for Photodynamic Therapy” (J Med Chem, 2020).

In data set [1] the test system is HeLa. Kind of data set: Phototoxicity against human HeLa cells assessed as reduction in cell viability preincubated for 3 hrs followed by 54 J/cm2 light irradiation and measured after 24 hrs by MTT assay. It counts as functional, cell-based. Conditions: light or radiation study. In short, it runs like this: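 PS formulated in PBS containing Cremophor EL/1,2-propanediol (10:3, v:v) after THF removal, filtered, with concentration confirmed by UV-Vis. Cells were grown in DMEM with 10% FBS and seeded at 3×10^3 per well overnight. They were incubated with PS for 3 h, irradiated at λ > 590 nm, kept 24 h at 37 °C, then given MTT (0.5 mg/mL, 4 h) with DMSO solubilization and A490 read-out.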

A short description of data set [2]: Absorption property of the compound in PBS containing 1% Cremophor EL/1,2-propanediol (10:3, v:v) system assessed as absorption coefficient by UV-visible spectrophotometric method. It counts as physicochemical. As to conditions: buffer. In short, it runs like this:
(§1)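 Electronic absorption spectra recorded by UV-visible spectrophotometry at room temperature. Solvents were chloroform, isopropanol, acetonitrile, DMF, and PBS buffer containing 1% Cremophor EL/1,2-propanediol (10:3, v:v). Chloroform data were referenced to the non-halogenated parent dye.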

The subject of data set [3] is HeLa. In words: Induction of apoptosis in human HeLa cells assessed as early apoptotic cells at 200 nM preincubated for 3 hrs followed by 27 J/cm2 light irradiation and measured after 24 hrs by Annexin-V-FITC/propidium iodide staining based flow cytometry (reference value: 0.54%). It is filed as functional. In short, it runs like this:
(§2)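 HeLa cells in six-well plates were exposed to compound for 3 h, irradiated (λ > 590 nm), and incubated 24 h at 37 °C. Cells were then harvested, washed with PBS, and stained with annexin V-FITC/PI for 20 min at room temperature before immediate flow cytometry. Untreated, unirradiated cells served as control.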

A short description of data set [4]: Drug uptake in human HeLa cells xenografted Balb/c nu/nu mouse kidney at 2 mg/kg, iv measured within 1 hr by fluorescence imaging analysis. It is filed as ADME, organism-based. As to conditions: in vivo. In short, it runs like this: (§3)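 Female Balb/c nu/nu mice bore subcutaneous HeLa tumors (5×10^6 cells, right back) and received 2 mg/kg via tail vein. Living mice were imaged under isoflurane at time points (ex 680/em 720 nm, 1 s exposure). At set times mice were euthanized and heart, liver, spleen, lungs, kidneys and tumor imaged ex vivo; ROI quantified, mean ± SD, n = 3.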

In data set [5] the test system is HeLa. In words: Induction of apoptosis in human HeLa cells assessed as necrotic cells at 40 nM preincubated for 3 hrs followed by 54 J/cm2 light irradiation and measured after 24 hrs by Annexin-V-FITC/propidium iodide staining based flow cytometry (reference value: 2.8%). It counts as functional. The gist of the method:
as §2

Data set [6] relates to HeLa. In words: Induction of apoptosis in human HeLa cells assessed as necrotic cells at 200 nM preincubated for 3 hrs followed by 27 J/cm2 light irradiation and measured after 24 hrs by Annexin-V-FITC/propidium iodide staining based flow cytometry (reference value: 2.8%). It is filed as functional. The gist of the method:
as §2

The nature of data set [7]: Drug uptake in human HeLa cells xenografted Balb/c nu/nu mouse spleen at 2 mg/kg, iv measured within 1 hr by fluorescence imaging analysis. It is filed as ADME, organism-based. As to conditions: in vivo. The gist of the method:
as §3

Data set [8] relates to HeLa. In words: Induction of reactive oxygen species generation in human HeLa cells at 0.004 to 2.5 uM incubated for 3 hrs prior to H2DCFDA addition for 20 mins followed by 54 J/cm2 light irradiation by microplate reader analysis. It counts as functional, cell-based. Conditions: dose microM 0.004-2.5, time 3.0 hrs. In short, it runs like this: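 HeLa cells were exposed to 0.004, 0.02, 0.10, 0.5 or 2.5 μM for 3 h, washed, and loaded with H2DCFDA 10 μM in PBS for 20 min at 37 °C. After washing, cells in PBS were irradiated with 54 J/cm² (λ > 590 nm) or kept dark. Fluorescence was read by confocal microscopy and by plate reader (ex 485/em 538 nm).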

The test system of data set [9] is HeLa. Kind of data set: Induction of apoptosis in human HeLa cells assessed as late apoptotic cells at 200 nM preincubated for 3 hrs followed by 27 J/cm2 light irradiation and measured after 24 hrs by Annexin-V-FITC/propidium iodide staining based flow cytometry (reference value: 5.92%). It counts as functional. In short, it runs like this: as §2
A short description of data set [10]: Dark toxicity in human HeLa cells assessed as reduction in cell viability after 3 hrs by MTT assay. It counts as cell-based. In short, it runs like this: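 Compound was formulated with Cremophor EL/1,2-propanediol in PBS, filtered, and its concentration confirmed by UV-Vis. HeLa cells in DMEM with 10% FBS at 37 °C, 5% CO2 were seeded at 3×10^3 cells/well and adhered overnight. Cells were exposed to graded concentrations for 3 h without light, incubated 24 h, then MTT 0.5 mg/mL for 4 h; formazan dissolved in DMSO, A490 read.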

Data set [11] can be described thus: Photostability of the compound in acetonitrile assessed as compound degradation irradiated with 90 mW/cm2 light. It counts as physicochemical.
Data set [12] is described as follows: Absorption property of the compound in N,N-dimethylformamide assessed as absorption coefficient by UV-visible spectrophotometric method. It is filed as physicochemical. In short, it runs like this:
as §1

Data set [13] is described as follows: Toxicity in human HeLa cells xenografted Balb/c nu/nu mouse assessed as body weight loss at 2 mg/kg, iv pretreated for 15 mins followed by 54 J/cm2 light irradiation for 10 mins and measured for 24 days. It counts as organism-based. Conditions: in vivo, 0.25 h. The gist of the method:
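Female Balb/c nu/nu mice (18-22 g) carried subcutaneous HeLa cells (about 5×10^6, right back) and were treated on day 7 at a tumor volume of 80-100 mm³. Five mice per group received a tail-vein dose; saline controls were also irradiated. Fifteen minutes later the tumor was irradiated once with a 75 W halogen lamp (590 nm cut-on, 90 mW/cm², 10 min), without anaesthesia. Body weight was recorded every other day.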

A short description of data set [14]: Photostability of the compound in isopropanol assessed as compound degradation irradiated with 90 mW/cm2 light. It counts as physicochemical.
Data set [15] has as its system HeLa. In words: Induction of apoptosis in human HeLa cells assessed as late apoptotic cells at 200 nM preincubated for 3 hrs followed by 54 J/cm2 light irradiation and measured after 24 hrs by Annexin-V-FITC/propidium iodide staining based flow cytometry (reference value: 5.92%). It counts as functional. The gist of the method:
as §2

In data set [16] the test system is HeLa. In words: Induction of apoptosis in human HeLa cells assessed as late apoptotic cells at 40 nM preincubated for 3 hrs followed by 54 J/cm2 light irradiation and measured after 24 hrs by Annexin-V-FITC/propidium iodide staining based flow cytometry (reference value: 5.92%). It is filed as functional. In short, it runs like this:
as §2

Data set [17] can be described thus: Drug uptake in human HeLa cells xenografted Balb/c nu/nu mouse tumor at 2 mg/kg, iv measured after 3 hrs by fluorescence imaging analysis. It is filed as ADME, organism-based, Neoplasm. Conditions: in vivo. In short, it runs like this:
as §3

Data set [18] can be described thus: Induction of singlet oxygen generation in PBS containing 1% Cremophor EL/1,2-propanediol (10:3, v:v) system assessed as relative rate of DPBF degradation to MB at 1 uM irradiated with 90 mW/cm2 halogen light. It counts as functional. The gist of the method:
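Singlet oxygen generation measured with 1,3-diphenylisobenzofuran (DPBF) as scavenger. The decrease in DPBF absorbance at 411 nm was monitored over time during light irradiation, and the photodegradation rate was calculated.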

A short description of data set [19]: Drug uptake in Balb/c nu/nu mouse xenografted with human HeLa cells at 2 mg/kg, iv measured up to 3 hrs by fluorescence imaging analysis. It counts as ADME, organism-based. As to conditions: in vivo. In short, it runs like this:
as §3

The subject of data set [20] is HeLa. In words: Phototoxicity against human HeLa cells assessed as reduction in cell viability at 125 nM preincubated for 2 hrs followed by 5.4 to 108 J/cm2 light irradiation and measured after 24 hrs by MTT assay. It is filed as functional, cell-based.
A short description of data set [21]: Drug uptake in human HeLa cells xenografted Balb/c nu/nu mouse liver at 2 mg/kg, iv measured within 1 hr by fluorescence imaging analysis. It is filed as ADME, organism-based. As to conditions: in vivo. The gist of the method: as §3

Structures are written as SMILES. The source made the active and inactive calls. No cut-off for these calls is given here. Some results are limits rather than exact numbers.

Consider `COc1ccc(C2=[N+]3C(=Nc4c(-c5ccccc5)cc(-c5ccc(OC)cc5)n4[B-]3(F)F)C(c3ccccc3)=C2I)cc1`, for which the IC50 in data set [1] worked out at 76 nM. Moreover, the Activity was 34000 M⁻¹ cm⁻¹ in [2]; 20.46% in data set [3]; 1.73% in data set [5]; 21.64% in data set [6]; 14.98% in [9]; 59300 M⁻¹ cm⁻¹ in data set [12]. The values for the Activity result in data set [13], in data set [15] and in data set [16] were “Non-Toxic”, 8.6% and 10.31%, respectively. Further, the Drug uptake result in [4], in data set [7], in data set [17], in [19] and in [21] was “Active” in each case. Moreover, the result in data set [8] and in [20] was Active. For the same molecule, the 50% inhibitory concentration (IC50) at 3 h in [10] is more than 50000 nM. Moreover, the Stabilty result in data set [11] and in [14] was “Stable” in each case. Also, the fold change (FC) in data set [18] stood at 2.4.
